Measurements from ChEMBL document CHEMBL2331253, “Atropisomeric dihydroanthracenones as inhibitors of multiresistant Staphylococcus aureus” (J Med Chem, 2013).
In brackets after ≈: the same amount, converted by molar mass. Activity calls are given as the source filed them. No cut-off for these calls is given here.

Legend:
Bacillus subtilis [1] = assay: Induction of recA promoter in Bacillus subtilis YB3001 using 4-methylumbelliferyl beta D-galactopyranoside as substrate incubated for 3 hrs prior to substrate addition measured after 1 hr by beta galactosidase reporter gene assay relative to control; format: functional
Method in brief: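 recA–β-galactosidase reporter in B. subtilis YB3001. Twofold compound dilutions in lysogeny broth were inoculated with mid-exponential cells and incubated 3 h at 37 °C, then frozen at −20 °C overnight. Cells were lysed with lysozyme (30 min, 37 °C) and Triton X-100. MUG was added and incubated 1 h at 25 °C. Fluorescence read at ex 360/em 450 nm.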

Bacillus subtilis [2] = assay: Induction of helD promoter in Bacillus subtilis IS34 at 64 ug/mL after 3 hrs by luciferase reporter gene assay; format: functional, organism-based
Method in brief: (§1)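 Promoter–firefly luciferase fusions were built in B. subtilis IS34. Luminescence was read in a plate reader and expressed as percent of the untreated control. One representative experiment.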

Streptococcus agalactiae = assay: Antibacterial activity against doxycycline-intermediate Streptococcus agalactiae 013761 assessed as growth inhibition by CLSI broth microdilution method; format: functional
Staphylococcus aureus [3] = assay: (§2) Antibacterial activity against amoxicillin, chloramphenicol, ciprofloxacin, clindamycin, erythromycin, fosmidomycin, gentamycin, kanamycin, nitrofurantoin, telithromycin, methicillin-resistant Staphylococcus aureus 25697 assessed as growth inhibition by CLSI broth microdilution method; format: functional
Method in brief: (§3)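 MICs determined by CLSI broth microdilution in Mueller–Hinton broth. Inoculum was prepared by direct colony suspension, at 5 × 10^5 CFU/mL.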

Enterococcus faecium = assay: Antibacterial activity against clarithromycin, erythromycin, telithromycin, vancomycin-resistant Enterococcus faecium 6011 assessed as growth inhibition by CLSI broth microdilution method; format: functional; method in brief: as §3
Bacillus subtilis [4] = assay: Induction of bmrC promoter in Bacillus subtilis IS34 promoter at 64 ug/mL after 3 hrs by luciferase reporter gene assay; format: functional, organism-based; method in brief: as §1
Klebsiella pneumoniae = assay: Antibacterial activity against doxycycline, kanamycin-resistant Klebsiella pneumoniae ATCC 27799 assessed as growth inhibition by CLSI broth microdilution method; format: functional; method in brief: as §3
Staphylococcus aureus [5] = assay: Antibacterial activity against Staphylococcus aureus subsp. aureus Mu50 assessed as growth inhibition measured at 5 mins interval over 20 hrs by spectrophotometric analysis relative to control; format: functional
Method in brief: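 S. aureus Mu50 was grown in Mueller−Hinton broth at 37 °C with shaking between reads. Dilution and inoculum were as for broth microdilution, with compound at 0.031–64 μg/mL. OD600 was read at 5 min intervals over 20 h against an untreated control. Run in triplicate.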

Enterococcus faecalis = assay: Antibacterial activity against clarithromycin, erythromycin, moxifloxacin, telithromycin, vancomycin-resistant Enterococcus faecalis UW 2689 assessed as growth inhibition by CLSI broth microdilution method; format: functional; method in brief: as §3
Bacillus subtilis [6] = assay: Induction of yorB promoter in Bacillus subtilis IS34 after 3 hrs at 0.01 to 100 ug/ml by luciferase reporter gene assay; format: functional; method in brief: as §1
Pseudomonas aeruginosa = assay: Antibacterial activity against ceftazidime, ciprofloxacin, cefepime, gentamycin, imipenem, meropenem, piperacillin/tazobactam-resistant Pseudomonas aeruginosa 63230 assessed as growth inhibition by CLSI broth microdilution method; format: functional; method in brief: as §3
THP-1 [7] = assay: Cytotoxicity against human THP1 cells assessed as growth inhibition after 48 hrs by Alamar blue assay; format: cell-based; details: THP-1, 48 h
Method in brief: (§4)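 THP-1 cells were kept in RPMI-1640 with 10% FCS. BALB/3T3 cells were kept in DMEM with 10% FCS. Cells were plated at 10^4 per well without antibiotics and exposed to 0.016−32 μg/mL (final, 0.32% DMSO) for 48 h at 37 °C, 5% CO2. AlamarBlue was added for 24 h more. Fluorescence (ex 560/em 600 nm) was expressed relative to untreated cells.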

Streptococcus pneumoniae = assay: Antibacterial activity against Streptococcus pneumoniae ATCC 49619 assessed as growth inhibition by CLSI broth microdilution method; format: functional
Bacillus subtilis [8] = assay: Antibacterial activity against Bacillus subtilis subsp. subtilis str. 168 trpC2 assessed as growth inhibition by CLSI broth microdilution method; format: functional
Bacillus subtilis [9] = assay: Induction of liaI promoter in Bacillus subtilis IS34 promoter at 64 ug/mL after 3 hrs by luciferase reporter gene assay; format: functional, organism-based; method in brief: as §1
Staphylococcus aureus [10] = assay: (§5) Antibacterial activity against ceftazidime, clarithromycin, ciprofloxacin, clindamycin, doxycycline, erythromycin, methicillin, moxifloxacin, kanamycin, telithromycin, rifampicin, methicillin-resistant, vancomycin-intermediate Staphylococcus aureus subsp. aureus Mu50 assessed as growth inhibition by CLSI broth microdilution method; format: functional; method in brief: as §3
BALB/3T3 [11] = assay: Cytotoxicity against mouse BALB/3T3 cells assessed as growth inhibition after 48 hrs by Alamar blue assay; format: cell-based; details: BALB/3T3, 48 h; method in brief: as §4
Escherichia coli [12] = assay: Antibacterial activity against Escherichia coli ATCC 25922 assessed as growth inhibition by CLSI broth microdilution method; format: functional
Escherichia coli [13] = assay: Antibacterial activity against ciprofloxacin-resistant Escherichia coli WT-3-1 MB2 assessed as growth inhibition by CLSI broth microdilution method; format: functional; method in brief: as §3
Streptococcus pyogenes = assay: Antibacterial activity against doxycycline-intermediate Streptococcus pyogenes 014327 assessed as growth inhibition by CLSI broth microdilution method; format: functional
Bacillus subtilis [14] = assay: Induction of yorB promoter in Bacillus subtilis IS34 after 3 hrs by luciferase reporter gene assay relative to control; format: functional; method in brief: as §1
Staphylococcus aureus [15] = assay: Antibacterial activity against Staphylococcus aureus ATCC 29213 assessed as growth inhibition by CLSI broth microdilution method; format: functional; method in brief: as §3
Bacillus subtilis [16] = assay: Antibacterial activity against Bacillus subtilis subsp. subtilis str. 168 trpC2 assessed as growth inhibition measured at 5 mins interval over 20 hrs by spectrophotometric analysis relative to control; format: functional, organism-based
Method in brief: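 B. subtilis 168 trpC2 was grown in lysogeny broth, shaken, at 37 °C. Dilution and inoculum were as for broth microdilution. OD600 was read every 5 min over 20 h in untreated versus treated cultures.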

Staphylococcus aureus [17] = assay: as §2, with “assessed as concentration required for partial growth inhibition” for “assessed as growth inhibition”; format: functional
Bacillus subtilis [18] = assay: Induction of yorB promoter in Bacillus subtilis IS34 after 3 hrs at 0.001 to 10 ug/ml by luciferase reporter gene assay; format: functional; method in brief: as §1
Bacillus subtilis [19] = assay: Antibacterial activity against Bacillus subtilis subsp. subtilis str. 168 trpC2 assessed as induction of SOS response-mediated DNA degradation at 0.125 ug/mL after 120 mins by DAPI staining-based fluorescence microscopic analysis; format: functional, organism-based
Method in brief: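 B. subtilis 168 trpC2 was grown in lysogeny broth to OD600 0.1−0.3, then treated in plates at 37 °C with shaking. Aliquots were taken 30−180 min after addition and stained 60 s with DAPI (1 μg/mL stock). Cells were immobilized on 1% agarose slides and imaged by phase contrast and fluorescence. Performed twice.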

Bacillus subtilis [20] = assay: Antibacterial activity against Bacillus subtilis subsp. subtilis str. 168 trpC2 assessed as concentration required for partial growth inhibition by CLSI broth microdilution method; format: functional
Staphylococcus aureus [21] = assay: as §5, with “assessed as concentration required for partial growth inhibition” for “assessed as growth inhibition”; format: functional
Staphylococcus aureus [22] = assay: Antibacterial activity against Staphylococcus aureus ATCC 29213 assessed as concentration required for partial growth inhibition by CLSI broth microdilution method; format: functional
BALB/3T3 [23] = assay: Cytotoxicity against mouse BALB/3T3 cells assessed as growth inhibition up to 32 ug/mL after 48 hrs by Alamar blue assay; format: cell-based; details: balb/3t3, 48 h; method in brief: as §4
THP-1 [24] = assay: Cytotoxicity against human THP1 cells assessed as growth inhibition up to 32 ug/mL after 48 hrs by Alamar blue assay; format: cell-based; details: thp-1, 48 h; method in brief: as §4

| Structure (SMILES) | Activity (Bacillus subtilis [1]) | Activity (Bacillus subtilis [2]) | MIC (Streptococcus agalactiae) [µg/mL] | MIC (Staphylococcus aureus [3]) [µg/mL] | MIC (Enterococcus faecium) [µg/mL] | Activity (Bacillus subtilis [4]) | MIC (Klebsiella pneumoniae) [µg/mL] | growth inhibition (GI) (Staphylococcus aureus [5]) | MIC (Enterococcus faecalis) [µg/mL] | MIC (Pseudomonas aeruginosa) [µg/mL] | IC50 (THP-1 [7]) [µg/mL] | MIC (Streptococcus pneumoniae) [µg/mL] | MIC (Bacillus subtilis [8]) [µg/mL] | Activity (Bacillus subtilis [9]) | MIC (Staphylococcus aureus [10]) [µg/mL] | IC50 (BALB/3T3 [11]) [µg/mL] | MIC (Escherichia coli [12]) [µg/mL] | MIC (Escherichia coli [13]) [µg/mL] | MIC (Streptococcus pyogenes) [µg/mL] | MIC (Staphylococcus aureus [15]) [µg/mL] | other results |
| --- | --- | --- | --- | --- | --- | --- | --- | --- | --- | --- | --- | --- | --- | --- | --- | --- | --- | --- | --- | --- | --- |
| CO[C@@]12[C@H](COC(N)=O)C3=C(C(=O)C(C)=C(N)C3=O)N1C[C@@H]1N[C@@H]12 | Active |  |  |  |  |  |  |  |  |  |  |  |  |  |  |  |  |  |  |  |  |
| CC1(O)CC(=O)c2c(cc3cc(O)c(-c4c(O)cc5cc6c(c(O)c5c4O)C(=O)CC(C)(O)C6)c(O)c3c2O)C1 (single isomer, unassigned; atropisomer) [FLAVOMANNIN A] |  | inactive | > 64 | 8 (≈ 14.6 µM) | > 64 | inactive | > 64 | Dose-dependent effect | > 64 | > 64 | > 32 | > 64 | > 64 | inactive | 16 (≈ 29.3 µM) | > 32 | > 64 | > 64 | > 64 | 16 (≈ 29.3 µM) | Activity (Bacillus subtilis [6]): inactive; fold change (FC) (Bacillus subtilis [1]): <2; Activity (Bacillus subtilis [14]): Active; growth inhibition (GI) (Bacillus subtilis [16]): Active |
| COc1cc2cc3c(c(O)c2c(O)c1-c1c(O)cc2cc4c(c(O)c2c1O)C(=O)CC(C)(O)C4)C(=O)CC(C)(O)C3 (single isomer, unassigned; atropisomer) [FLAVOMANNIN C] |  | inactive | > 64 | 32 (≈ 57.1 µM) | > 64 | inactive | > 64 | Dose-dependent effect | 32 (≈ 57.1 µM) | > 64 | > 32 | > 64 | > 64 | inactive | 16 (≈ 28.5 µM) | > 32 | > 64 | > 64 | > 64 | 64 (≈ 114 µM) | Activity (Bacillus subtilis [6]): inactive; growth inhibition (GI) (Bacillus subtilis [16]): Active |
| COc1cc2cc3c(c(O)c2c(O)c1-c1c(O)cc2c(O)c4c(cc2c1O)CC(C)(O)CC4=O)C(=O)CC(C)(O)C3 (single isomer, unassigned; atropisomer) [FLAVOMANNIN D] | Active | inactive | > 64 | 8 (≈ 14.3 µM) | > 64 | inactive | > 64 | Dose-dependent effect | 32 (≈ 57.1 µM) | > 64 | > 32 | 64 (≈ 114 µM) | 64 (≈ 114 µM) | inactive | 8 (≈ 14.3 µM) | > 32 | > 64 | > 64 | 64 (≈ 114 µM) | 8 (≈ 14.3 µM) | concentration giving maximal yorB promoter induction (Bacillus subtilis [6]): 2 µg/mL; growth inhibition (GI) (Bacillus subtilis [16]): Active |
| Cc1cc(O)c2c(c1)C(=O)c1cc(O)c(-c3c(O)cc4c(O)c5c(cc4c3O)CC(C)(O)CC5=O)c(O)c1C2=O (single isomer, unassigned; atropisomer) [Talaromannin B] | Active | inactive | 64 (≈ 118 µM) | 16 (≈ 29.5 µM) | > 64 | inactive | > 64 | Dose-dependent effect | 64 (≈ 118 µM) | > 64 | > 32 | 32 (≈ 59 µM) | > 64 | inactive | 8 (≈ 14.7 µM) | > 32 | > 64 | > 64 | 32 (≈ 59 µM) | 16 (≈ 29.5 µM) | MIC (Staphylococcus aureus [17]): 8 µg/mL (≈ 14.7 µM); concentration giving maximal yorB promoter induction (Bacillus subtilis [6]): 8 µg/mL; Activity (Bacillus subtilis [14]): Active; growth inhibition (GI) (Bacillus subtilis [16]): Active |
| O=C(O)c1cn(C2CC2)c2cc(N3CCNCC3)c(F)cc2c1=O [CIPROFLOXACIN] | Active |  |  |  |  |  |  |  |  |  |  |  |  |  |  |  |  |  |  |  | fold change (FC) (Bacillus subtilis [18]): 20; Activity (Bacillus subtilis [19]): Active |
| Cc1cc(O)c2c(c1)C(=O)c1cc(O)cc(O)c1C2=O [EMODIN] | inactive | inactive | > 64 | 2 (≈ 7.4 µM) | > 64 | inactive | > 64 |  | 16 (≈ 59.2 µM) | > 64 | 32 (≈ 118 µM) | 1 (≈ 3.7 µM) | 16 (≈ 59.2 µM) | inactive | 4 (≈ 14.8 µM) | 32 (≈ 118 µM) | > 64 | > 64 | > 64 | 4 (≈ 14.8 µM) | MIC (Bacillus subtilis [20]): 8 µg/mL (≈ 29.6 µM); Activity (Bacillus subtilis [6]): inactive; MIC (Staphylococcus aureus [21]): 2 µg/mL (≈ 7.4 µM); MIC (Staphylococcus aureus [22]): 2 µg/mL (≈ 7.4 µM) |
| Cc1cc(O)c2c(c1)C(=O)c1c(c(O)cc(O)c1-c1c(O)cc(O)c3c1C(=O)c1cc(C)cc(O)c1C3=O)C2=O [SKYRIN] | inactive | inactive | > 64 | 4 (≈ 7.43 µM) | 32 (≈ 59.4 µM) | inactive | > 64 |  | 16 (≈ 29.7 µM) | > 64 |  | 4 (≈ 7.43 µM) | 4 (≈ 7.43 µM) | inactive | 2 (≈ 3.71 µM) |  | > 64 | > 64 | > 64 | 4 (≈ 7.43 µM) | growth inhibition (GI) (BALB/3T3 [23]): Non-toxic; Activity (Bacillus subtilis [6]): inactive; growth inhibition (GI) (THP-1 [24]): Non-toxic; MIC (Staphylococcus aureus [22]): 2 µg/mL (≈ 3.71 µM) |
